This is an account of results in ChEMBL document CHEMBL1250506, “Synthesis of novel sulfanilamide-derived 1,2,3-triazoles and their evaluation for antibacterial and antifungal activities” (2010).

In brackets after ≈: the same amount, converted by molar mass.

Common to all, as to type: functional
The subject of one test is Bacillus subtilis. The test is described as follows: Antibacterial activity against Bacillus subtilis ATCC 6633 by twofold serial dilution technique.
In a further test the test system is Pseudomonas aeruginosa. The test is described as follows: Antibacterial activity against Pseudomonas aeruginosa by twofold serial dilution technique.
In the next test the test system is Candida albicans. As to the kind of experiment: Antifungal activity against Candida albicans ATCC 76615 by twofold serial dilution technique. The procedure, abridged: (§1)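 Two-fold serial dilution MIC in 96-well microtest plates. Test compounds from DMSO stocks, with fluconazole as reference. MIC read as the first well showing about 80% growth reduction versus the drug-free well.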

The nature of test [1]: Antibacterial activity against Eberthella typhosa by twofold serial dilution technique.
The next test has as its system Escherichia coli. The test is described as follows: Antibacterial activity against Escherichia coli JM 109 by twofold serial dilution technique.
The test system of test [2] is Staphylococcus aureus. As to the kind of experiment: Antibacterial activity against methicillin-resistant Staphylococcus aureus N315 by twofold serial dilution technique. An outline of the steps: (§2)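 MIC by two-fold broth dilution in 96-well plates following NCCLS. Compounds were dissolved in DMSO as stock, then diluted in Mueller-Hinton broth to 512 down to 0.5. Inoculum was bacterial suspension adjusted with sterile saline to 1 ×10⁵ CFU. Plates were incubated 37 °C for 24 h, with a DMSO-supplemented medium control at matching dilutions. Chloramphenicol was the reference.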

For test [3], the system named is Staphylococcus aureus. As to the kind of experiment: Antibacterial activity against Staphylococcus aureus ATCC 25923 by twofold serial dilution technique.
A further test concerns Shigella dysenteriae. The test is described as follows: Antibacterial activity against Shigella dysenteriae by twofold serial dilution technique. An outline of the steps: as §2
The test system of the next test is Candida. The test is described as follows: Antifungal activity against Candida mycoderma by twofold serial dilution technique. The procedure, abridged: as §1

For `C#CCNS(=O)(=O)c1ccc(N)cc1`, the MIC (in the test with Bacillus subtilis; against Pseudomonas aeruginosa; in the test on Candida albicans; in test [1]; in the test on Escherichia coli; against Staphylococcus aureus [2]) was above 512 µg/mL throughout. Besides, the MIC in the test with Staphylococcus aureus [3], with Shigella dysenteriae and with Candida was above 512 µg/mL in each case.
For the molecule `CCCCCn1cc(CNS(=O)(=O)c2ccc(N)cc2)nn1`, the MIC (in general, the lowest concentration that inhibits growth of the organism) against Bacillus subtilis is above 512 µg/mL; against Pseudomonas aeruginosa, 512 µg/mL (≈ 1580 µM); with Candida albicans, above 512 µg/mL; in [1] it was 512 µg/mL (≈ 1580 µM); against Escherichia coli, above 512 µg/mL; with Staphylococcus aureus [2], above 512 µg/mL. Also, the MIC in the test on Staphylococcus aureus [3] is above 512 µg/mL; with Shigella dysenteriae, 512 µg/mL (≈ 1580 µM); against Candida it was above 512 µg/mL.
On to `CCCCCCn1cc(CNS(=O)(=O)c2ccc(N)cc2)nn1`, for which the MIC in the test with Bacillus subtilis was 256 µg/mL (≈ 759 µM); in the test on Pseudomonas aeruginosa, 256 µg/mL (≈ 759 µM); against Candida albicans, above 512 µg/mL; in test [1], above 512 µg/mL; with Escherichia coli it was above 512 µg/mL; in the test with Staphylococcus aureus [2] it was 512 µg/mL (≈ 1520 µM). Further, the MIC was 512 µg/mL (≈ 1520 µM) against Staphylococcus aureus [3], 256 µg/mL (≈ 759 µM) in the test with Shigella dysenteriae and above 512 µg/mL against Candida.
Take `CCCCCCCCn1cc(CNS(=O)(=O)c2ccc(N)cc2)nn1`: the MIC was 256 µg/mL (≈ 700 µM) in the test with Bacillus subtilis; 128 µg/mL (≈ 350 µM) against Pseudomonas aeruginosa; above 512 µg/mL in the test on Candida albicans; 256 µg/mL (≈ 700 µM) in [1]; 512 µg/mL (≈ 1400 µM) with Escherichia coli; 512 µg/mL (≈ 1400 µM) against Staphylococcus aureus [2]. The MIC in the test with Staphylococcus aureus [3] was above 512 µg/mL; against Shigella dysenteriae it was 256 µg/mL (≈ 700 µM); in the test with Candida, 512 µg/mL (≈ 1400 µM).
Consider `CCCCCCCCCCn1cc(CNS(=O)(=O)c2ccc(N)cc2)nn1`, for which the MIC is 64 µg/mL (≈ 163 µM) with Bacillus subtilis; 64 µg/mL (≈ 163 µM) against Pseudomonas aeruginosa; above 512 µg/mL in the test on Candida albicans; 128 µg/mL (≈ 325 µM) in test [1]; 512 µg/mL (≈ 1300 µM) in the test with Escherichia coli; 512 µg/mL (≈ 1300 µM) against Staphylococcus aureus [2]. The MIC in the test with Staphylococcus aureus [3] was 256 µg/mL (≈ 650 µM); against Shigella dysenteriae it was 128 µg/mL (≈ 325 µM); in the test on Candida, above 512 µg/mL.
Take `CCCCCCCCCCCCn1cc(CNS(=O)(=O)c2ccc(N)cc2)nn1`: the MIC turned out to be 128 µg/mL (≈ 304 µM) in the test on Bacillus subtilis; 32 µg/mL (≈ 75.9 µM) against Pseudomonas aeruginosa; 512 µg/mL (≈ 1210 µM) in the test on Candida albicans; 64 µg/mL (≈ 152 µM) in test [1]; 64 µg/mL (≈ 152 µM) against Escherichia coli; 128 µg/mL (≈ 304 µM) in the test on Staphylococcus aureus [2]. Moreover, the figures for the minimum inhibitory concentration (MIC) against Staphylococcus aureus [3], in the test on Shigella dysenteriae and against Candida were 128 µg/mL (≈ 304 µM), 32 µg/mL (≈ 75.9 µM) and 256 µg/mL (≈ 607 µM), respectively.
Regarding `CCCCCCCCCCCCCCCCn1cc(CNS(=O)(=O)c2ccc(N)cc2)nn1`, the MIC with Bacillus subtilis is 256 µg/mL (≈ 536 µM); against Pseudomonas aeruginosa, 64 µg/mL (≈ 134 µM); against Candida albicans, above 512 µg/mL; in test [1] it was 128 µg/mL (≈ 268 µM); against Escherichia coli, 256 µg/mL (≈ 536 µM); in the test on Staphylococcus aureus [2], 512 µg/mL (≈ 1070 µM). Besides, the MIC against Staphylococcus aureus [3] is 256 µg/mL (≈ 536 µM); in the test on Shigella dysenteriae, 128 µg/mL (≈ 268 µM); in the test with Candida, above 512 µg/mL.
For `Nc1ccc(S(=O)(=O)NCc2cn(Cc3ccccc3)nn2)cc1`, the MIC is above 512 µg/mL against Bacillus subtilis; 512 µg/mL (≈ 1490 µM) against Pseudomonas aeruginosa; above 512 µg/mL against Candida albicans; 512 µg/mL (≈ 1490 µM) in test [1]; above 512 µg/mL against Escherichia coli; 256 µg/mL (≈ 745 µM) against Staphylococcus aureus [2]. Moreover, the MIC is 512 µg/mL (≈ 1490 µM) against Staphylococcus aureus [3], 512 µg/mL (≈ 1490 µM) against Shigella dysenteriae and above 512 µg/mL against Candida.
For `Cc1cccc(Cn2cc(CNS(=O)(=O)c3ccc(N)cc3)nn2)c1`, the MIC in the test on Bacillus subtilis was 512 µg/mL (≈ 1430 µM); against Pseudomonas aeruginosa, above 512 µg/mL; with Candida albicans, above 512 µg/mL; in [1] it was 512 µg/mL (≈ 1430 µM); in the test with Escherichia coli it was above 512 µg/mL; in the test on Staphylococcus aureus [2], above 512 µg/mL. Moreover, the MIC in the test on Staphylococcus aureus [3], in the test on Shigella dysenteriae and in the test with Candida was above 512 µg/mL throughout.
With `Nc1ccc(S(=O)(=O)NCc2cn(Cc3ccc([N+](=O)[O-])cc3)nn2)cc1`, the MIC against Bacillus subtilis is 256 µg/mL (≈ 659 µM); with Pseudomonas aeruginosa it was above 512 µg/mL; with Candida albicans it was above 512 µg/mL; in test [1], above 512 µg/mL; in the test with Escherichia coli it was above 512 µg/mL; with Staphylococcus aureus [2], 256 µg/mL (≈ 659 µM). For the same molecule, the MIC against Staphylococcus aureus [3], against Shigella dysenteriae and in the test with Candida was above 512 µg/mL in each case.
With `Nc1ccc(S(=O)(=O)NCc2cn(Cc3ccccc3Cl)nn2)cc1`, the MIC in the test on Bacillus subtilis was above 512 µg/mL; in the test with Pseudomonas aeruginosa, 512 µg/mL (≈ 1360 µM); with Candida albicans, above 512 µg/mL; in [1], above 512 µg/mL; against Escherichia coli it was above 512 µg/mL; against Staphylococcus aureus [2], above 512 µg/mL. Besides, the MIC against Staphylococcus aureus [3] was above 512 µg/mL; against Shigella dysenteriae, 512 µg/mL (≈ 1360 µM); against Candida it was above 512 µg/mL.
With `Nc1ccc(S(=O)(=O)NCc2cn(Cc3cccc(Cl)c3)nn2)cc1`, the MIC against Bacillus subtilis was above 512 µg/mL; in the test with Pseudomonas aeruginosa, 512 µg/mL (≈ 1360 µM); with Candida albicans, above 512 µg/mL; in test [1], 256 µg/mL (≈ 678 µM); against Escherichia coli it was above 512 µg/mL; in the test on Staphylococcus aureus [2], 256 µg/mL (≈ 678 µM). The MIC in the test on Staphylococcus aureus [3] is 512 µg/mL (≈ 1360 µM); in the test on Shigella dysenteriae, above 512 µg/mL; with Candida, above 512 µg/mL.
With `Nc1ccc(S(=O)(=O)NCc2cn(Cc3ccc(Cl)cc3)nn2)cc1`, the MIC is above 512 µg/mL against Bacillus subtilis; above 512 µg/mL against Pseudomonas aeruginosa; above 512 µg/mL against Candida albicans; 512 µg/mL (≈ 1360 µM) in test [1]; above 512 µg/mL with Escherichia coli; above 512 µg/mL in the test on Staphylococcus aureus [2]. The MIC against Staphylococcus aureus [3] is 512 µg/mL (≈ 1360 µM); in the test on Shigella dysenteriae, above 512 µg/mL; against Candida it was above 512 µg/mL.
With `Nc1ccc(S(=O)(=O)NCc2cn(Cc3ccc(Cl)cc3Cl)nn2)cc1`, the minimum inhibitory concentration (MIC) against Bacillus subtilis came out at 128 µg/mL (≈ 310 µM); with Pseudomonas aeruginosa, 64 µg/mL (≈ 155 µM); against Candida albicans, 512 µg/mL (≈ 1240 µM); in test [1], 128 µg/mL (≈ 310 µM); against Escherichia coli, 128 µg/mL (≈ 310 µM); against Staphylococcus aureus [2], 128 µg/mL (≈ 310 µM). Besides, the results for the MIC with Staphylococcus aureus [3], against Shigella dysenteriae and in the test with Candida were 64 µg/mL (≈ 155 µM), 32 µg/mL (≈ 77.6 µM) and 512 µg/mL (≈ 1240 µM), respectively.
`Nc1ccc(S(=O)(=O)NCc2cn(Cc3ccc(F)cc3)nn2)cc1`: the MIC against Bacillus subtilis was above 512 µg/mL; in the test with Pseudomonas aeruginosa it was 128 µg/mL (≈ 354 µM); in the test with Candida albicans, above 512 µg/mL; in [1], 256 µg/mL (≈ 708 µM); in the test on Escherichia coli, 256 µg/mL (≈ 708 µM); in the test with Staphylococcus aureus [2], above 512 µg/mL. Further, the MIC in the test with Staphylococcus aureus [3] is 128 µg/mL (≈ 354 µM); against Shigella dysenteriae it was 128 µg/mL (≈ 354 µM); in the test on Candida it was above 512 µg/mL.
Regarding `Nc1ccc(S(=O)(=O)NCc2cn(Cc3ccc(F)cc3F)nn2)cc1`, the MIC worked out at 128 µg/mL (≈ 337 µM) with Bacillus subtilis; 16 µg/mL (≈ 42.2 µM) against Pseudomonas aeruginosa; 256 µg/mL (≈ 675 µM) against Candida albicans; 128 µg/mL (≈ 337 µM) in test [1]; 128 µg/mL (≈ 337 µM) in the test on Escherichia coli; 128 µg/mL (≈ 337 µM) in the test on Staphylococcus aureus [2]. The MIC against Staphylococcus aureus [3] was found to be 64 µg/mL (≈ 169 µM); in the test on Shigella dysenteriae, 16 µg/mL (≈ 42.2 µM); in the test with Candida, 512 µg/mL (≈ 1350 µM).
Regarding `O=C(N[C@H](CO)[C@H](O)c1ccc([N+](=O)[O-])cc1)C(Cl)Cl` [CHLORAMPHENICOL], the MIC amounted to 2 µg/mL (≈ 6.19 µM) in the test with Bacillus subtilis; 8 µg/mL (≈ 24.8 µM) against Pseudomonas aeruginosa; 2 µg/mL (≈ 6.19 µM) in [1]; 4 µg/mL (≈ 12.4 µM) in the test with Escherichia coli; 2 µg/mL (≈ 6.19 µM) in the test with Staphylococcus aureus [2]; 4 µg/mL (≈ 12.4 µM) with Staphylococcus aureus [3]. Moreover, the MIC against Shigella dysenteriae came to 4 µg/mL (≈ 12.4 µM).
On to `OC(Cn1cncn1)(Cn1cncn1)c1ccc(F)cc1F` [FLUCONAZOLE], for which the MIC with Candida albicans was determined as 0.5 µg/mL (≈ 1.63 µM); against Candida, 4 µg/mL (≈ 13.1 µM).
